Activity calls are given as the source filed them. The rule behind the calls is not given here.
What was measured:
[1] = test system: Felis catus; assay: Skeletal muscle relaxant activity in po dosed chronic spinal mongrel cat assessed as reduction of flexor spasm administered every 15 mins interval; type: functional
How it was run: (§1)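 Test agent dissolved in normal saline and given to chronic spinal animals intravenously or by oral gavage as cumulative doses at 15-min intervals. The flexor reflex response was compared against predrug control responses. ED70 is the cumulative dose that reduced the flexor reflex by 70% or more.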

[2] = Dissociation constant, pKa of the compound; type: physicochemical
[3] = test system: Mus musculus; assay: Anticonvulsant activity in po dosed Swiss mouse assessed as reduction of 3-mercaptopropionic acid-induced tonic extensor-seizures within 3 to 7 mins; type: functional
How it was run: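 Robidoux Swiss male mice, 18–22 g. Test substances in saline given orally 30 min before ip 3-mercaptopropionic acid at 25 mg/kg, which induces tonic-extensor seizures within 3–7 min in 90–100% of mice. ED50 is the dose preventing tonic-extensor seizures in 50% of animals, by regression analysis over at least three doses with ten mice per dose level.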

[4] = test system: Rattus norvegicus; assay: Skeletal muscle relaxant activity in iv dosed chronic spinal Sprague-Dawley rat assessed as reduction of flexor spasm administered every 15 mins interval; type: functional; details: 0.25 h; how it was run: as §1
[5] = test system: Felis catus; assay: Skeletal muscle relaxant activity in chronic spinal mongrel cat assessed as reduction of flexor spasm up to 7.5 mg/kg, iv administered every 15 mins interval; type: functional, organism-based; parameters: dose 7.5 mg/kg
How it was run: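 Chronic spinal cat preparation. Test substances in normal saline were given iv in cumulative doses at 15-min intervals, and the flexor reflex response was recorded against predrug control responses. ED70 is the cumulative dose reducing the flexor reflex response by 70% or more.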

[6] = test system: Felis catus; assay: Skeletal muscle relaxant activity in chronic spinal mongrel cat assessed as reduction of flexor spasm up to 16 mg/kg, iv administered every 15 mins interval; type: functional, organism-based; parameters: dose 16 mg/kg; how it was run: as §1
[7] = test system: Felis catus; assay: Skeletal muscle relaxant activity in iv dosed chronic spinal mongrel cat assessed as reduction of flexor spasm administered every 15 mins interval; type: functional; details: 0.25 h; how it was run: as §1
[8] = test system: Mus musculus; assay: Toxicity in Swiss mouse at 128 mg/kg, po; type: organism-based; parameters: dose 128 mg/kg, route oral; details: in vivo
[9] = test system: Rattus norvegicus; assay: Toxicity in iv dosed chronic spinal Sprague-Dawley rat assessed as lethality at cumulative dose of 16 mg/kg, iv; type: organism-based; parameters: dose 16 mg/kg, route intravenous; details: in vivo
[10] = test system: Mus musculus; assay: Toxicity in Swiss mouse at 8 mg/kg, po; type: organism-based; parameters: dose 8 mg/kg, route oral; details: in vivo

NCCC(=O)NCc1cc(=O)c(O)co1
ED70 [1]: inactive

O=c1cc(CO)occ1O [KOJIC ACID]
pKa [2]: 7.95

NCCc1cc(=O)c(O)co1
ED70 [1]: inactive

NCCCC(=O)NCc1cc(=O)c(O)co1
ED70 [1]: inactive

NCc1cc(=O)c(O)c[nH]1
ED70 [1]: inactive

CN(C)Cc1cc(=O)c(O)co1
ED70 [1]: inactive

NCc1cc(O)no1 [MUSCIMOL]
ED50 [3]: 1.34 mg/kg | ED70 [4]: 16 mg/kg | Activity [5]: inactive

NC(Cl)c1cc(=O)c(O)co1 (stereo not given)
ED70 [1]: inactive

CNCc1cc(=O)c(O)co1
ED70 [1]: inactive

NCCCc1cc(=O)c(O)co1
Activity [6]: inactive

CC(N)c1cc(=O)c(O)co1 (stereo not given)
ED70 [1]: inactive

O=c1cc(CNCc2ccccc2)occ1O
ED70 [1]: inactive

NCC(=O)NCc1cc(=O)c(O)co1
ED70 [4]: 8 mg/kg | ED70 [7]: 12 mg/kg

NCc1cc(=O)c(O)co1
pKa [2]: 6.6 | ED50 [3]: 15 mg/kg | ED70 [4]: 8 mg/kg | ED70 [7]: 2.2 mg/kg | Activity [8]: Non-toxic | ED70 ([1]; 0.25 h): 4 mg/kg

CC(=O)NCc1cc(=O)c(O)co1
ED70 [1]: inactive

NCc1cc(=O)[nH]o1 [MUSCIMOL]
pKa [2]: 4.78 | Activity [9]: Toxic | Activity [10]: Toxic

CC(N)C(=O)NCc1cc(=O)c(O)co1 (stereo not given)
ED70 [4]: 8 mg/kg | ED70 [7]: 12 mg/kg

NCCCC(=O)O [GAMMA-AMINOBUTYRIC ACID]
pKa [2]: 4.04

Cn1cc(O)c(=O)cc1CN
ED70 [1]: inactive

Source: ChEMBL document CHEMBL3244054, “Kojic amine--a novel gamma-aminobutyric acid analogue” (J Med Chem, 1979)
